Assay results as given in ChEMBL document CHEMBL1142153, “Pharmacokinetics and disposition of CS-023 (RO4908463), a novel parenteral carbapenem, in animals” (Antimicrob Agents Chemother, 2007).

Columns and labels:
Rattus norvegicus [1] = test: AUC (0-inf) in rat assessed as radioactivity at 10 mg/kg, iv; format: ADME, organism-based, Plasma; set-up: time infinity, dose 10 mg/kg, route intravenous; details: in vivo
Procedure, shortened: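 [14C]CS-023 with unlabeled drug in saline, 10 mg/kg single i.v. bolus (rats via tail vein, 4.58 MBq/kg; monkeys via cephalic vein, 3 MBq/kg). Blood drawn with heparin (rat jugular, monkey femoral vein) at set times. Plasma centrifuged at 4°C, and total radioactivity counted by liquid scintillation with tissue solubilizer. Quantitation limit was twice background.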

Rattus norvegicus [2] = test: Urinary excretion ratio in rat assessed as radioactivity at 10 mg/kg, iv after 7 days; format: ADME, organism-based, Urine; set-up: dose 10 mg/kg, route intravenous; details: in vivo, 168 h
Procedure, shortened: (§1)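 Rats were dosed i.v. via the tail vein with [14C]CS-023 at 10 mg/kg (4.58 MBq/kg) in saline, then kept in individual metabolic cages for separate urine and feces collection over 7 days. Samples up to 24 h were collected at around 4°C into 0.5 M MOPS pH 6.0, and feces were homogenized. Radioactivity was measured by liquid scintillation counting. Parent drug and metabolite were apportioned by silica TLC (3% NaCl:acetonitrile 2:1) with imaging-plate analysis. n=4.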

Rattus norvegicus [3] = test: Fecal excretion ratio in rat assessed as radioactivity at 10 mg/kg, iv after 7 days; format: ADME, organism-based; set-up: dose 10 mg/kg, route intravenous; details: in vivo, 168 h; procedure, shortened: as §1
Rattus norvegicus [4] = test: Biliary excretion in bile duct cannulated rat assessed as radioactivity at 10 mg/kg, iv after 48 h; format: ADME, organism-based; set-up: dose 10 mg/kg, route intravenous; details: in vivo
Procedure, shortened: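 Rats had bile-duct cannulation by laparotomy under diethyl ether and were housed in Bollman cages. They were then dosed i.v. with [14C]CS-023 at 10 mg/kg in saline. Bile was collected on ice over set intervals, and radioactivity was measured by liquid scintillation counting.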

Macaca fascicularis [5] = test: AUC (0-inf) in monkey assessed as radioactivity at 10 mg/kg, iv; details: cynomolgus monkey, in vivo
Macaca fascicularis [6] = test: Fecal excretion ratio in monkey assessed as radioactivity at 10 mg/kg, iv after 7 days; details: cynomolgus monkey, in vivo, 168 h
Macaca fascicularis [7] = test: Urinary excretion ratio in monkey assessed as radioactivity at 10 mg/kg, iv after 7 days; details: cynomolgus monkey, in vivo, 168 h

C[C@@H](O)[C@H]1C(=O)N2[C@@H]1[C@@H](C)C(S[C@H]1C[C@@H](C(=O)N3CC[C@H](NC(=O)CNC(=N)N)C3)N(C)C1)=[14C]2C(=O)O
AUC (Rattus norvegicus [1]): 26800 ng·h/mL
Activity (Rattus norvegicus [2]): 87.1%
Activity (Rattus norvegicus [3]): 12.5%
Activity (Rattus norvegicus [4]): 0.54%
AUC (Macaca fascicularis [5]): 87400 ng·h/mL
Activity (Macaca fascicularis [6]): 7.5%
Activity (Macaca fascicularis [7]): 88%
